Legend:
Mus musculus [1] = test: Inhibition of PDK1-mediated RSK phosphorylation at Ser221 residue in human OCI-AML-2 cells xenografted in SCID mouse at 100 mg/kg, ip after 3 hrs by LC/MS/MS analysis; conditions: OCI-AML2, ip, read-out: INH
TGF-beta receptor type-1 = molecular target: T1, TGF-beta receptor type-1 (Homo sapiens, UniProt P36897); test: Inhibition of ALK5
T1 sequence (P36897 whole entry): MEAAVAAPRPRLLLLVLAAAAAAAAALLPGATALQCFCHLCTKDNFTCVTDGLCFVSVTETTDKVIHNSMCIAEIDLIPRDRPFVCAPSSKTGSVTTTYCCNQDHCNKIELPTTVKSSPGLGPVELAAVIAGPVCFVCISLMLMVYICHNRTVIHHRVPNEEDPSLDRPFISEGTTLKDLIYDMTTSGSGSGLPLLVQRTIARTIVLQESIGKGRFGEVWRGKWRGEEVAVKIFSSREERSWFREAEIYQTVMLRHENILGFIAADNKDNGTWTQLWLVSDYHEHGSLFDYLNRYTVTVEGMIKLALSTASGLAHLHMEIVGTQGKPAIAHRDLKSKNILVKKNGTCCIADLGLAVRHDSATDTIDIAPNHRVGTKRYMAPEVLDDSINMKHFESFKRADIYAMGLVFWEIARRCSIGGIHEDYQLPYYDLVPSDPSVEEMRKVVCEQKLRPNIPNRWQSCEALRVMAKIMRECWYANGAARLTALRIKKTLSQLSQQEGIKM

[2] = molecular target: Ribosomal protein S6 kinase alpha-6 (Homo sapiens) (UniProt Q9UK32); test: Inhibition of human RSK4 assessed as residual activity at 10 uM
HEL = test: Antiproliferative activity against human HEL 92.1.7 cells; format: functional, cell-based
[3] = molecular target: Serine/threonine-protein kinase 17A (Homo sapiens) (UniProt Q9UEE5); test: Inhibition of human DRAK1 assessed as residual activity at 10 uM
Serine/threonine-protein kinase 17A (Homo sapiens), sequence (Q9UEE5 whole entry): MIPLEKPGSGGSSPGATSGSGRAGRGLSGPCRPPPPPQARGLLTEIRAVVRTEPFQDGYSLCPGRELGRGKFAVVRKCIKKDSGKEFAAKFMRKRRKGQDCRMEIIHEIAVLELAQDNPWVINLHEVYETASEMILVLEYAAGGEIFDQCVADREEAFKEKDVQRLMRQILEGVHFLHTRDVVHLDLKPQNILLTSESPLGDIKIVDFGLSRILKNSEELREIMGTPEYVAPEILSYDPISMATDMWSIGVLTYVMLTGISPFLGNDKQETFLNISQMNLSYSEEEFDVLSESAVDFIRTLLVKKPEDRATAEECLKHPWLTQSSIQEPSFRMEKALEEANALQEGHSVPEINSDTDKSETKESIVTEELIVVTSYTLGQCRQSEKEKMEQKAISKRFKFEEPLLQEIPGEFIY

Mus musculus [4] = test: Inhibition of PDK1-mediated AKT phosphorylation at Thr308 residue in human OCI-AML-2 cells xenografted in SCID mouse at 100 mg/kg, ip after 6 hrs by LC/MS/MS analysis; conditions: OCI-AML2, ip, read-out: INH
[5] = molecular target: Rho-associated protein kinase 2 (Rattus norvegicus) (UniProt Q62868); test: Inhibition of rat ROCK2 assessed as residual activity at 10 uM
[6] = molecular target: 3-phosphoinositide-dependent protein kinase 1 (Homo sapiens) (UniProt O15530); test: Inhibition of human PDK1 assessed as residual activity at 10 uM
[7] = test system: Hepatocyte growth factor receptor (Homo sapiens), P08581 [D1246H]; test: Inhibition of human MET D1246H mutant assessed as residual activity at 10 uM
OCI-AML2 = test: Antiproliferative activity against human OCI-AML2 cells; format: functional, cell-based
Mus musculus [8] = test: Inhibition of PDK1-mediated AKT phosphorylation at Thr308 residue in human OCI-AML-2 cells xenografted in SCID mouse at 100 mg/kg, ip after 3 hrs by LC/MS/MS analysis; conditions: OCI-AML2, ip, read-out: INH
[9] = Antiproliferative activity against human F-36P cells; format: functional, cell-based
[10] = molecular target: Death-associated protein kinase 3 (Homo sapiens) (UniProt O43293); test: Inhibition of human ZIPK assessed as residual activity at 10 uM
[11] = Antiproliferative activity against human OCI-AML3 cells; format: functional, cell-based; conditions: OCI-AML-3
[12] = molecular target: Inhibitor of nuclear factor kappa-B kinase subunit alpha (Homo sapiens, UniProt O15111); test: Inhibition of IKK1
[13] = molecular target: Serine/threonine-protein kinase Sgk1 (Homo sapiens) (UniProt O00141); test: Inhibition of human SGK assessed as residual activity at 10 uM
Serine/threonine-protein kinase Sgk1 (Homo sapiens), sequence (O00141 whole entry): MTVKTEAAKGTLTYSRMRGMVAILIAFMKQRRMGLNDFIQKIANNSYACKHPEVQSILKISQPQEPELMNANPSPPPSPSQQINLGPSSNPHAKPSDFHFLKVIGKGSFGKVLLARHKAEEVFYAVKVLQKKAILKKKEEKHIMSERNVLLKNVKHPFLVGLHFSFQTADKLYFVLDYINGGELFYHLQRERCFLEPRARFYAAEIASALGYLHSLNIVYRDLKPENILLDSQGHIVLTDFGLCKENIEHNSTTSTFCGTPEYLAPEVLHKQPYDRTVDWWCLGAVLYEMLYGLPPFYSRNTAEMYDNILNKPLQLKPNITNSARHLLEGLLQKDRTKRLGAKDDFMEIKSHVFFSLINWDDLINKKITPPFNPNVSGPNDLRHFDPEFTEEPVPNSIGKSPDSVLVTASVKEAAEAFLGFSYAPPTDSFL

[14] = molecular target: Mitogen-activated protein kinase kinase kinase 5 (Homo sapiens, UniProt Q99683); test: Inhibition of ASK1
Mitogen-activated protein kinase kinase kinase 5, sequence (Q99683 whole entry): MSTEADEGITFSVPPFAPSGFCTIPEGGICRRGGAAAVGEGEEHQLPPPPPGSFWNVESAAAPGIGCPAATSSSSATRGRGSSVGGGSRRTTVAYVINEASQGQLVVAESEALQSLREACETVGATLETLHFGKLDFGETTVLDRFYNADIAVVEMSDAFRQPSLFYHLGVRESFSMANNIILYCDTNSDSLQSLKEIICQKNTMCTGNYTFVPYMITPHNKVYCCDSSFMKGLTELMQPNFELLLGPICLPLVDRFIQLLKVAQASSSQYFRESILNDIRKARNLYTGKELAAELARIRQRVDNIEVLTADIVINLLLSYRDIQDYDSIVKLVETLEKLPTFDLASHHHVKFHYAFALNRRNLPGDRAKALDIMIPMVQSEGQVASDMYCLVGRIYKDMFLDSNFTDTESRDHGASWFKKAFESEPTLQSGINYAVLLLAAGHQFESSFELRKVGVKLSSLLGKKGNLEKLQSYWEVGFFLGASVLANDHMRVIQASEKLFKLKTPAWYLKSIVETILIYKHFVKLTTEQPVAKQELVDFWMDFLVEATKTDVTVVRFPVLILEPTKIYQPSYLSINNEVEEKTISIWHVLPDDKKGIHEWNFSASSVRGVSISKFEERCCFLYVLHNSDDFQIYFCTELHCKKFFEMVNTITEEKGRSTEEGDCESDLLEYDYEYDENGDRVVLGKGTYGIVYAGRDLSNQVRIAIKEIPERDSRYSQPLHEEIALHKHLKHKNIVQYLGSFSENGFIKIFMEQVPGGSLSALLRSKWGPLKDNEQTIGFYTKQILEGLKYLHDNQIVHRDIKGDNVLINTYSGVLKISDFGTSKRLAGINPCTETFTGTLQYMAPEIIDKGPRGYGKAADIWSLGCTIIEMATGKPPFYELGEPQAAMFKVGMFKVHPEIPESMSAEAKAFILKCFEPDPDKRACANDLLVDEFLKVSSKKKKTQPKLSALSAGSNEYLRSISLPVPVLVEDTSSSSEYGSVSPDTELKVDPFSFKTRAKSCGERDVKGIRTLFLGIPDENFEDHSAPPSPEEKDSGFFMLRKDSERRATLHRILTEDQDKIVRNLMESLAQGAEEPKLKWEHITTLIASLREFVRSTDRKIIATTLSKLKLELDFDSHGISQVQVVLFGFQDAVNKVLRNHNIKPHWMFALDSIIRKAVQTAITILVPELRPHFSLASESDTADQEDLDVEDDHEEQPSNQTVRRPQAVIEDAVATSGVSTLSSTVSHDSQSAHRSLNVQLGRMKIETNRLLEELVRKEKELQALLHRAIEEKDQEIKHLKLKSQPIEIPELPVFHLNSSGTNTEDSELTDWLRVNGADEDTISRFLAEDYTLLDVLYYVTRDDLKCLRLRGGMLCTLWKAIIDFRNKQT

[15] = molecular target: Ribosomal protein S6 kinase alpha-1 (Rattus norvegicus) (UniProt Q63531); test: Inhibition of rat RSK1 assessed as residual activity at 10 uM
[16] = molecular target: cAMP-dependent protein kinase catalytic subunit PRKX (Homo sapiens) (UniProt P51817); test: Inhibition of human PrKX assessed as residual activity at 10 uM
[17] = molecular target: Rho-associated protein kinase 2 (Homo sapiens) (UniProt O75116); test: Inhibition of human ROCK2 assessed as residual activity at 10 uM
[18] = molecular target: Ribosomal protein S6 kinase alpha-1 (Homo sapiens) (UniProt Q15418); test: Inhibition of human RSK1 assessed as residual activity at 10 uM
[19] = molecular target: Serine/threonine-protein kinase Chk2 (Homo sapiens) (UniProt O96017); test: Inhibition of human CHK2 assessed as residual activity at 10 uM
[20] = molecular target: Ribosomal protein S6 kinase alpha-2 (Homo sapiens) (UniProt Q15349); test: Inhibition of human RSK3 assessed as residual activity at 10 uM
K562 = test: Antiproliferative activity against human K562 cells; format: functional, cell-based
[21] = molecular target: Phosphatidylinositol 4,5-bisphosphate 3-kinase catalytic subunit gamma isoform (Homo sapiens, UniProt P48736); test: Inhibition of PI3Kgamma
Phosphatidylinositol 4,5-bisphosphate 3-kinase catalytic subunit gamma isoform, sequence (P48736 whole entry, canonical isoform): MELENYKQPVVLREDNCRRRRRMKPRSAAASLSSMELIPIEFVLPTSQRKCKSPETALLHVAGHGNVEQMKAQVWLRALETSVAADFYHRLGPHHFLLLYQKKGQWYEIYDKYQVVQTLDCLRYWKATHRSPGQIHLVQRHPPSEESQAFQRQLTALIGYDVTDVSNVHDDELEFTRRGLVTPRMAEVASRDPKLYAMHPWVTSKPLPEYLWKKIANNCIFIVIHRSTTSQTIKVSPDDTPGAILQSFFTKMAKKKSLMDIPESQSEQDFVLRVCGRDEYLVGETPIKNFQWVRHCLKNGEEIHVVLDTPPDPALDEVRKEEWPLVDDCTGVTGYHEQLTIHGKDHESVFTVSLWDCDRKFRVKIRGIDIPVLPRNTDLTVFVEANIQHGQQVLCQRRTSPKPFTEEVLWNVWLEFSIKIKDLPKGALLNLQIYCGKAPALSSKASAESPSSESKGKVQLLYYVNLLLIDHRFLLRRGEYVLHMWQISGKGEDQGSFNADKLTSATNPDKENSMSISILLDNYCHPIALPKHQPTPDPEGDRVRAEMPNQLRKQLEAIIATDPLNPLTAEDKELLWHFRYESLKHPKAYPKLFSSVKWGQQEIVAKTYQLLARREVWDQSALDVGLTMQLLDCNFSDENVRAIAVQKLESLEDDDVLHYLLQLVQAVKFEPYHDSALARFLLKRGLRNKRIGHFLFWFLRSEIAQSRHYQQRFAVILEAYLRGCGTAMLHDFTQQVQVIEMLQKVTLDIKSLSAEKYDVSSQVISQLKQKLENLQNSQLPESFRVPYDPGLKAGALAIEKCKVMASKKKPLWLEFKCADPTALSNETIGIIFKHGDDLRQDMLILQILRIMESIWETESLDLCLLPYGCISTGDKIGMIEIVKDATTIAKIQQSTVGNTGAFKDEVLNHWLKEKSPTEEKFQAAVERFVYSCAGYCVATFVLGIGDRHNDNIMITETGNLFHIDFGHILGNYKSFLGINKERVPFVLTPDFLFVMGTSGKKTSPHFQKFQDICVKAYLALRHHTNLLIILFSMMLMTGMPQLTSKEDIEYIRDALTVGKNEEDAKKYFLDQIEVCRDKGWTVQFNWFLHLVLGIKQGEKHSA

Mus musculus [22] = test: Inhibition of PDK1-mediated RSK phosphorylation at Ser221 residue in human OCI-AML-2 cells xenografted in SCID mouse at 100 mg/kg, ip after 6 hrs by LC/MS/MS analysis; conditions: OCI-AML2, ip, read-out: INH
[23] = molecular target: NUAK family SNF1-like kinase 1 (Homo sapiens) (UniProt O60285); test: Inhibition of human ARK5 assessed as residual activity at 10 uM
[24] = molecular target: Tyrosine-protein kinase SYK (Homo sapiens, UniProt P43405); test: Inhibition of SYK
[25] = molecular target: Serine/threonine-protein kinase BRSK1 (Homo sapiens) (UniProt Q8TDC3); test: Inhibition of human BRSK1 assessed as residual activity at 10 uM
[26] = molecular target: Ribosomal protein S6 kinase alpha-3 (Homo sapiens) (UniProt P51812); test: Inhibition of human RSK2 assessed as residual activity at 10 uM
Ribosomal protein S6 kinase alpha-3 (Homo sapiens), sequence (P51812 whole entry): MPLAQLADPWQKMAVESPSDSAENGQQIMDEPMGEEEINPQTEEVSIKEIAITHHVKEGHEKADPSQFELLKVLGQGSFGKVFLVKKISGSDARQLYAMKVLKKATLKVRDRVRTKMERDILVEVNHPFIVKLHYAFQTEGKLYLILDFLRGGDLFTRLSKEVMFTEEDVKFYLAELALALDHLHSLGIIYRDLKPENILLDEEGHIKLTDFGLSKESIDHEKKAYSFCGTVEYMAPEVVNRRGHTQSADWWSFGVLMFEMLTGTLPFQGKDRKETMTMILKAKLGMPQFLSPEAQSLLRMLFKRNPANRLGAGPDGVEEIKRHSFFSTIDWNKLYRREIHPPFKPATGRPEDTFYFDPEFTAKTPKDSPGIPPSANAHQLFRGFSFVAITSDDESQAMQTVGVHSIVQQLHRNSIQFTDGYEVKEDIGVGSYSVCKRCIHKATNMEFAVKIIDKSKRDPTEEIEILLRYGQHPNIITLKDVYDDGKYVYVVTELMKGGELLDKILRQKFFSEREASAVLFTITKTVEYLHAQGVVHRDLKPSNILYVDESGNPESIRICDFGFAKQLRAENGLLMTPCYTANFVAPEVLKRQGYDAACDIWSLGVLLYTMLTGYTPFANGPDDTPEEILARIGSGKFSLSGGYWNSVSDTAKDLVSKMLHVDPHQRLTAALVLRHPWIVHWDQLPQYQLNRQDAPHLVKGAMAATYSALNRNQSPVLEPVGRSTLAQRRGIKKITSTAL

[27] = molecular target: Serine/threonine-protein kinase BRSK2 (Homo sapiens) (UniProt Q8IWQ3); test: Inhibition of human BRSK2 assessed as residual activity at 10 uM
[28] = molecular target: Vascular endothelial growth factor receptor 2 (Homo sapiens, UniProt P35968); test: Inhibition of VEGFR2
[29] = test system: Hepatocyte growth factor receptor (Homo sapiens), P08581 [Y1248H]; test: Inhibition of human MET Y1248H assessed as residual activity at 10 uM
[30] = molecular target: Serine/threonine-protein kinase Sgk2 (Homo sapiens) (UniProt Q9HBY8); test: Inhibition of human SGK2 assessed as residual activity at 10 uM
Serine/threonine-protein kinase Sgk2 (Homo sapiens), sequence (Q9HBY8 whole entry): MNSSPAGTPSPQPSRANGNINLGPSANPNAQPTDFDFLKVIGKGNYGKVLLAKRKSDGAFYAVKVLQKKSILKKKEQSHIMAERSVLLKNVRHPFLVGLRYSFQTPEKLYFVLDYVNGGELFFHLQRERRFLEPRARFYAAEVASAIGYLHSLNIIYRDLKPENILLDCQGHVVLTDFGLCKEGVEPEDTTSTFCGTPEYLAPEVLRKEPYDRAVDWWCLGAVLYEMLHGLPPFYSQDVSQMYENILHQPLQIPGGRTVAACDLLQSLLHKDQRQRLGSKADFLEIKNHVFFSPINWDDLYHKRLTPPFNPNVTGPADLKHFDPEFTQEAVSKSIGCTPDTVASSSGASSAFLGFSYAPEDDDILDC

[31] = Cmax in SCID mouse xenografted with human OCI-AML-2 cells at 100 mg/kg, ip administered as a single dose by LC/MS/MS analysis; format: ADME, organism-based; design: dose 100 mg/kg, route intraperitoneal; conditions: in vivo
Procedure, shortened: (§1)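 SCID mice with subcutaneous OCI-AML2 xenografts (~500-600 mm3) received a single 100 mg/kg ip dose in 1% DMSO, 20% PEG400, pH 4.2. hIGF-I was injected iv at 3 or 6 h, with blood and tumor taken 10 min after. Compound levels were measured by LC/MS/MS.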

[32] = molecular target: RAC-gamma serine/threonine-protein kinase (Homo sapiens) (UniProt Q9Y243); test: Inhibition of human PKBgamma assessed as residual activity at 10 uM
[33] = molecular target: Protein kinase C zeta type (Homo sapiens) (UniProt Q05513); test: Inhibition of human PKCzeta assessed as residual activity at 10 uM
Protein kinase C zeta type (Homo sapiens), sequence (Q05513 whole entry, looked up): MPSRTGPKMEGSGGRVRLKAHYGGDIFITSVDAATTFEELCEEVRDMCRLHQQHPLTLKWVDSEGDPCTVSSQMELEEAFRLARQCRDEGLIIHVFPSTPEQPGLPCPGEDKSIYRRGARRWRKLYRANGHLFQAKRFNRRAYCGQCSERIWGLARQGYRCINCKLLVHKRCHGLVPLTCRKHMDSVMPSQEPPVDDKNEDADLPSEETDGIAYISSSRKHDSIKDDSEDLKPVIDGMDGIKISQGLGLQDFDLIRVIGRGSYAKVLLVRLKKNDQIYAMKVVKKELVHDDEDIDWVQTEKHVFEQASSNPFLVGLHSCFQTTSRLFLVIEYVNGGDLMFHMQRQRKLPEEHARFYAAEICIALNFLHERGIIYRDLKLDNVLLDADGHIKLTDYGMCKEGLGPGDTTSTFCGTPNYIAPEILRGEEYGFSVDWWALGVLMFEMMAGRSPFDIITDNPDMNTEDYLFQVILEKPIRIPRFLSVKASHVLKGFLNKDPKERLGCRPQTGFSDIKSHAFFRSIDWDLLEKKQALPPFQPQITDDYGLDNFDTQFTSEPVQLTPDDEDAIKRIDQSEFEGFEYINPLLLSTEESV

[34] = molecular target: RAC-alpha serine/threonine-protein kinase (Homo sapiens, UniProt P31749); test: Inhibition of AKT1
[35] = AUC in SCID mouse xenografted with human OCI-AML-2 cells at 100 mg/kg, ip administered as a single dose by LC/MS/MS analysis; format: ADME, organism-based; design: dose 100 mg/kg, route intraperitoneal; conditions: in vivo; procedure, shortened: as §1
[36] = molecular target: Serine/threonine-protein kinase NLK (Homo sapiens) (UniProt Q9UBE8); test: Inhibition of human NLK assessed as residual activity at 10 uM
[37] = molecular target: Glycogen synthase kinase-3 beta (Homo sapiens, UniProt P49841); test: Inhibition of GSK3B
[38] = molecular target: Proto-oncogene tyrosine-protein kinase receptor Ret (Homo sapiens) (UniProt P07949); test: Inhibition of human RET assessed as residual activity at 10 uM

CNc1nc(-c2ccc3c(N)n[nH]c3c2)cc(N2C[C@@H](C(=O)NC3CCCCC3)CC[C@H]2C)n1
inhibition in vivo at 100 mg/kg (Mus musculus [1]): 57%
IC50 (TGF-beta receptor type-1; read-out: IC50): > 10 µM
IC50 (TGF-beta receptor type-1; read-out: pIC50 (converted)): > 10 µM
Activity [2]: 12%
IC50 (HEL): > 30 µM
Activity [3]: 23%
inhibition in vivo at 100 mg/kg (Mus musculus [4]): 29%
Activity [5]: 17%
Activity [6]: 0%
Activity [7]: 43%
IC50 (OCI-AML2): 0.35 µM
inhibition in vivo at 100 mg/kg (Mus musculus [8]): 58%
IC50 [9]: 0.28 µM
Activity [10]: 21%
IC50 [11]: 0.52 µM
IC50 [12]: > 25.1 µM
Activity [13]: 13%
IC50 [14]: > 27.5 µM
Activity [15]: 34%
Activity [16]: 4%
Activity [17]: 26%
Activity [18]: 46%
Activity [19]: 29%
Activity [20]: 14%
IC50 (K562): 18 µM
IC50 [21]: 25.1 µM
inhibition in vivo at 100 mg/kg (Mus musculus [22]): 71%
Activity [23]: 16%
IC50 [24]: > 25.1 µM
Activity [25]: 33%
Activity [26]: 28%
Activity [27]: 44%
IC50 [28]: > 10 µM
Activity [29]: 49%
Activity [30]: -2%
Cmax [31]: 4510 ng/mL
Activity [32]: 22%
Activity [33]: 29%
IC50 [34]: > 10 µM
AUC [35]: 31400 ng·h/mL
Activity [36]: 38%
IC50 [37]: > 25.1 µM
Activity [38]: 46%
